KCC2 mod: modulators of human KCC2 chloride dependent transport | KCC2 cells, thallium flux FluoZin-2 fluorescence | B-score of Tl+ flux slope (higher = more flux/activation; lower = inhibition) at 10 µM | actives 2.2% (n = 190,000) | AID 1456;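 active = thallium flux slope and its plate-corrected score both differing from the plate sample mean at a set confidence after two filtering rounds, in either direction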;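 note: slope of fluorescence scaled to starting intensity during 10 to 20 s after thallium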
KCNK9 block: inhibitors of human KCNK9 two-pore domain potassium channel; B-score at 10 µM; Q9NPC2; HEK293 KCNK9, FluxOR thallium flux fluorescence; stronger effect = lower value; actives 1.2% (n = 310,000); AID 488922;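 active = ratio B-score over 3 SD below the library mean, with starting fluorescence within 5 SD of its mean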;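 note: negative B-score means less thallium flux so channel inhibition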
Target sequence (Q9NPC2 whole entry, looked up, the tested form may be a part): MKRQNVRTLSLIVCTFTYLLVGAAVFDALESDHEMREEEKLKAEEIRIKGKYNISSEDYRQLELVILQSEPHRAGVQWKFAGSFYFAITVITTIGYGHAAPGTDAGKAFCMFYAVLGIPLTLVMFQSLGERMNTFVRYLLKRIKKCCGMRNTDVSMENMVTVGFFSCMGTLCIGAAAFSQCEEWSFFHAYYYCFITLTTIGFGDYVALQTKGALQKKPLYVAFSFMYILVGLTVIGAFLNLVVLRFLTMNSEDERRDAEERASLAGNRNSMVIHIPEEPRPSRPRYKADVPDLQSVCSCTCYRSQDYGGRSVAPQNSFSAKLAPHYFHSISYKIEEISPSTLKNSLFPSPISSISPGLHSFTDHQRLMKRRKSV
hERG protect: compounds protecting human hERG from proarrhythmic drug block; Q12809; CHO-hERG, FluxOR thallium flux, dofetilide IC70 present; activation (rescue from dofetilide block), less the hit threshold, % at 10 µM; actives 0.51% (n = 310,000); AID 1511;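 active = activation above the mean of controls blocked by dofetilide plus 5 SD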;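 note: thallium influx through hERG after potassium depolarization seen as dye fluorescence rise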
KCNK3 block: human KCNK3 channel inhibition, primary screen; CHO-KCNK3 thallium flux, FluxOR fluorescence; stronger effect = lower value; B-score at 10 µM; actives 0.84% (n = 340,000);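 active = B-score under library mean minus 4 SD, starting fluorescence ratio at most library mean plus 5 SD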;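 note: more negative B-score means stronger inhibition of thallium flux through KCNK3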
KCNQ1 pot: potentiators or activators of human KCNQ1 potassium channel | P51787 | B-score at 10 µM | CHO-K1 KCNQ1, thallium flux FluxOR fluorescence; stronger effect = higher value | actives 0.35% (n = 310,000);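 active = fluorescence ratio B-score, a plate-corrected score, at least three library SD, with initial intensity B-score within 5 SD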
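Schedule – 37 °C overnight plating, 90-min dark dye load, 20-min compound pretreatment · System – stable KCNQ1 CHO-K1 line · Probe or stimulus – thallium- and potassium-containing depolarizing buffer · Measured by – kinetic FluxOR fluorescence, 10 s baseline plus 110 s post-stimulus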
KCNQ1 inh: inhibitors of human KCNQ1 potassium channel. B-score at 10 µM. P51787. actives 1.3% (n = 310,000). CHO-K1 KCNQ1, FluxOR thallium flux fluorescence; stronger effect = higher value;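 active = compounds whose thallium flux B-score, printed positive for inhibition, exceeds three library SD while starting fluorescence stays within three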;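 note: channel opened by potassium depolarization with thallium stimulus after 20 min compound exposure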
KCNK9 inh conf: human KCNK9 inhibitor confirmation; shares compounds with KCNK9 block; HEK293 KCNK9 cells, FluxOR thallium flux fluorescence; inhibition, % at 10 µM; actives 43% (n = 4,900); AID 492992;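 active = thallium signal inhibited by more than 5 SD of the compound-free buffer control wells, on both duplicate plates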;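 note: 0% = assay buffer control wells without compound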
Kir21 sel: tests whether KCNK9 modulators also affect mouse Kir2.1. shares compounds with KCNK9 block. Kir2.1 cells, FluxOR thallium flux fluorescence. inhibition, % at 10 µM. actives 4% (n = 4,900);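 active = thallium signal drop more than 5 SD beyond the mean of the no-compound control wells, seen in both duplicate plates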;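 note: signal is fluorescence rise after thallium addition divided by baseline fluorescence; plate controls were assay buffer only for no effect and full block by chlorpromazine control for full effect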
HEK293 Tl ctr: second counter-screen for KCNK9 modulators: effect in non-induced cells; inhibition, % at 10 µM; non-induced KCNK9-HEK293, FluxOR thallium flux; actives 40% (n = 4,900); shares compounds with KCNK9 block;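 active = thallium signal drop beyond 5 SD of the untreated control mean, on both duplicate plates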;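 note: plate controls were buffer only IC0 wells for no effect and SID17386958 at its maximal inhibitory level for full effect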
Numbers without * were called inactive; i = inactive; . = no result shown. Rows were chosen to be rich in hits. Some 4.1% of all compounds tested hit in one or more screens of this group.

SMILES | KCC2 mod | KCNK9 block | hERG protect | KCNK3 block | KCNQ1 pot | KCNQ1 inh | KCNK9 inh conf | Kir21 sel | HEK293 Tl ctr
c1ccc(CCCN2CCN(CCOC(c3ccccc3)c3ccccc3)CC2)cc1 | . | i | -17.5 | i | i | i | i | i | i
CC1C=CCCC12C(=O)NC(=O)NC2=O (configuration not stated) | . | . | . | i | . | . | . | . | .
Cc1ccc2c(CN3CC=C(c4ccccc4)CC3)cc(=O)oc2c1C | -2.84 | i | -13.2 | i | i | i | i | i | i
Cc1cccc(CN2CCN(c3ccc(Cl)cc3)CC2)c1 | -0.265 | i | -21.0 | i | i | i | i | i | i
COC(=O)C1=C(c2ccc(S(C)(=O)=O)cc2)C[C@@H]2CC[C@H]1N2C(=O)NC1CC1 | . | i | -3.9 | i | i | i | . | . | .
COc1ccc(CN2CCCC(C(=O)c3ccc(Cl)cc3)C2)c(OC)c1 (configuration not stated) | . | i | -12.0 | i | i | i | i | i | i
Cc1ccc(C(=O)N2CC2C)cc1 (configuration not stated) | . | . | . | i | . | . | . | . | .
CCC(=O)c1cn(Cc2ccccc2)c2ccccc12 | -0.626 | i | -21.4 | i | i | i | . | . | .
COc1ccc(CN2CCCC(C(=O)c3ccccc3SC)C2)cc1O (configuration not stated) | -1.28 | i | -19.6 | i | i | i | . | . | .
COc1cccc(C(=O)C2CCCN(Cc3ccc4nonc4c3)C2)c1 (configuration not stated) | -2.34 | i | -7.7 | i | i | i | i | i | i
Cc1ccc(-c2cc(-c3ccc(C)cc3)[n+](-c3ccccc3)c(-c3ccc(C)cc3)c2)cc1 | . | -19.5* | -39.2 | -17.8* | i | 9* | 76.0%* | 84.0%* | i
Cc1cccc(C2=NCC(=O)N(CC(=O)NCc3ccco3)c3sc4c(c32)CCCC4)c1 | -0.00503 | -11* | -6.7 | i | i | i | 41.0%* | i | 30.5%*
CC1(C)C(=O)CCC2C1=CCC1C2CCC2(C)C(O)CCC12 (configuration not stated) | . | . | . | i | . | . | . | . | .
O=C(Nc1nccs1)c1c(O)c2c(n(Cc3ccco3)c1=O)CCCC2 | -0.000667 | -8.19* | -6.8 | i | i | 6* | 43.5%* | i | 35.5%*
CC(C)n1c(=O)c(C=Nc2ccc(S(N)(=O)=O)cc2)c(O)n(Cc2ccco2)c1=O | 0.696 | i | 3.8 | i | i | i | . | . | .
Cc1ccc(-c2cc(-c3ccccc3)cc(-c3ccccc3)[n+]2-c2ccccc2)cc1 | . | -9.24* | -46.1 | i | i | i | 75.0%* | 79.0%* | 33.5%*
COc1cccc(C(=O)C2CCCN(Cc3cccc4c3OCO4)C2)c1 (configuration not stated) | -0.486 | i | -7.3 | i | i | i | i | i | i
Nc1ccc(CCN2CCCC2)cc1 | . | i | -2.3 | i | i | i | . | . | .
Cc1cccc(C(=O)Nc2ccc(Cl)cc2C(=O)c2ccccc2)c1 | . | -8.44* | -10.0 | i | i | i | 32.5%* | i | 31.0%*
Cn1c(O)c(N=Nc2cccc(S(=O)(=O)N3CCOCC3)c2)c(=O)n(C)c1=O | 0.514 | i | -1.3 | i | i | i | . | . | .

Screens: PubChem BioAssay, several laboratories
